Source: PubChem BioAssay (several laboratories)
NadD block = inhibitors of S. aureus NadD, primary screen, biochemical, colorimetric, uHTS | inhibition, % at 20 µM | purified NadD enzyme, colorimetric absorbance read-out | 360,000 compounds, 0.78% hits | Nicotinate-nucleotide adenylyltransferase NadD (Staphylococcus aureus N315); in the data active = inhibition above about 26%
rCAG RNA binder = binders of r(CAG) RNA repeats, primary screen, biochemical, fluorescence | r(CAG) RNA repeat, TO-PRO-1 dye displacement fluorescence | 370,000 compounds, 1.3% hits | AID 651821, 2012 | inhibition, % at 3 µM;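 active = inhibition above the plate cutoff, the mean of all test compounds on that plate plus 3 SD, cut at about 35% in these data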;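 note: higher means more dye released from RNA so lower well fluorescence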
HCV core dimer = inhibitors of HCV core protein dimerization, primary screen, biochemical, TR-FRET, high-throughput. 300,000 compounds, 0.33% hits. TR-FRET GST/Flag-core106 dimerization, 1536-well. inhibition, % at 5 µM. AID 1899, 2009;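 active = inhibition above the mean of all tested compounds plus 3 SD, set per screening campaign, cut at about 45% in these data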
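assay system = GST-tagged and Flag-tagged HCV core protein residues 1-106 | controls = unlabelled core106 and no-GST-core106 wells | incubation = compound-protein-antibody incubation 4 h at 22.5 °C | probe or stimulus = Eu donor and XL665 acceptor anti-tag antibodies | read-out = % inhibition based on acceptor/donor emission ratio | signal = TR-FRET 671 and 617 nm emission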
ABHD5-PLIN5 inh = ABHD5-PLIN5 interaction inhibitors, primary screen, cell lysate, split luciferase complementation, luminescence | AID 602281, 2012 | inhibition, % at 4 µM | Split G. princeps luciferase complementation, 4 h | 360,000 compounds, 0.78% hits | Perilipin-5 (Homo sapiens) + 1-acylglycerol-3-phosphate O-acyltransferase ABHD5 (Homo …;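 active = inhibition above the mean inhibition across every tested compound plus 3 SD, cut at about 22% in these data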
Target sequence (Q00G26 whole entry, looked up): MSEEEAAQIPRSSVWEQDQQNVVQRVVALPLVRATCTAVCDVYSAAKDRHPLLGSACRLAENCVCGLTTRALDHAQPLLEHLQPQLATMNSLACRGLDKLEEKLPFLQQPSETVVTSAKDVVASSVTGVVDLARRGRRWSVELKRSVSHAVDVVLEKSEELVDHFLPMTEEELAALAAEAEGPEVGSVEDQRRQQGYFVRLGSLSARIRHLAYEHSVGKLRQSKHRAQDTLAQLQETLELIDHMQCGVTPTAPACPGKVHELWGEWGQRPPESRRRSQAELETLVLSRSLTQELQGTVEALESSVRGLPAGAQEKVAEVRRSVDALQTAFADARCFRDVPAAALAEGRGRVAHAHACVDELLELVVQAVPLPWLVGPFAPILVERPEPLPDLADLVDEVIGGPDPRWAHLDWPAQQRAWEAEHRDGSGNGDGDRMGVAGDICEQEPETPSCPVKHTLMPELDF
Target sequence (Q8WTS1 whole entry, looked up): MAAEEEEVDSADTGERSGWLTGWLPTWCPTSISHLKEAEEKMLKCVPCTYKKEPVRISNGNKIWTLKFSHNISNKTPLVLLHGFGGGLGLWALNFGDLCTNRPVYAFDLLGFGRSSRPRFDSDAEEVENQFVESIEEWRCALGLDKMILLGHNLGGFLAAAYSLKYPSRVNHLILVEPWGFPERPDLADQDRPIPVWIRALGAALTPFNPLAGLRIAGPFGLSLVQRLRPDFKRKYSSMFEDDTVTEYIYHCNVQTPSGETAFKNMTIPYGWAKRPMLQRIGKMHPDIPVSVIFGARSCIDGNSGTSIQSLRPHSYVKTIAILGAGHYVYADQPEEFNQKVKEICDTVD
ABHD5-PLIN5 conf = ABHD5-PLIN5 interaction inhibitors, confirmation, biochemical, luminescence | shares compounds with ABHD5-PLIN5 inh | inhibition, % at 4 µM | 2,200 compounds, 67% hits | AID 651612, 2012; in the data active = inhibition above about 23%
HNF4 counter = HNF4 dimerization inhibitors, counter-screen for ABHD5-PLIN5 interaction inhibitor project, biochemical, split-luciferase complementation, luminescence; inhibition, % at 4 µM; shares compounds with ABHD5-PLIN5 inh; 2,200 compounds, 77% hits;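 active = mean inhibition across replicate wells exceeding the computed hit threshold, cut at about 13% in these data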;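 note: light from luciferase halves that rejoin when HNF4 fusion proteins dimerize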
Numbers stand for hits; - = inactive; . = no result given; ! = not active in a repeat. The list is not random: actives were taken first. Their share in the collection is about 2.6%.

SMILES	NadD block	rCAG RNA binder	HCV core dimer	ABHD5-PLIN5 inh	ABHD5-PLIN5 conf	HNF4 counter
COC(=O)c1c(NC(=O)CCC(=O)O)sc(Cc2ccccc2)c1C	-	-	-	-	.	.
COc1ccc2sc(-c3ccc(S(C)(=O)=O)cc3)c(C#CCO)c2c1	-	-	.	-	.	.
CCCCCNC(=O)C(c1ccccc1F)n1c(=O)c(-c2ccco2)nc2ccccc21 (centres undefined)	.	39.7	.	95.7	56.8	-
O=C(OCCN1CCCC12CCC(c1ccccc1)CC2)c1ccccc1 (centres undefined)	.	-	.	.	.	.
CC1(C)CC(=O)C(C(C2=C(O)CC(C)(C)CC2=O)c2cccs2)C(=O)C1 (centres undefined)	-	.	-	40.6	64.3	68.5
CCCCNC(=O)C[C@@H]1C(=O)N2CCCC3=C2[C@@]1(C(=O)OCC)CCC3	.	-	.	.	.	.
COc1ccc(C)c2sc(N(CCCN(C)C)C(=O)c3ccc4c(c3)OCCO4)nc12	-	-	-	23.4	-	-
COc1ccc(OC)c2sc(NC(=O)C3=COCCO3)nc12	-	-	-	37.9	-	-
CN1CCN(c2ccc(CNC[C@H]3O[C@@H](n4cnc5c(=O)[nH]c(N)nc54)[C@H](O)[C@@H]3O)c(F)c2)CC1	-	-	.	-	.	.
O=C(O)C(Cc1ccccc1)n1cccc1 (centres undefined)	-	-	-	-	.	.
Cc1cc(C)c2nc(N(CCCN(C)C)C(=O)c3ccc4c(c3)OCCO4)sc2c1	-	-	-	26.8	-	-
Cc1ccc(S/C=C\C(=O)c2ccccc2)cc1	-	-	-	31.1	48.1	32.8
CCOC(=O)C(=Cc1c[nH]c2ccc(S(=O)(=O)N(C)C)cc12)C(=O)OCC	-	-	-	51.5	63.1	58.0
CNC(=O)c1nnsc1S(=O)c1ccc(Cl)cc1 (centres undefined)	-	-	.	66.7	85.0	103.9
C[C@@H]1CN([C@@H](C)CO)C(=O)CCCn2cc(nn2)CO[C@H]1CN(C)C(=O)Nc1ccc2c(c1)OCO2	.	-	.	.	.	.
Cc1cc(C)nc(NS(=O)(=O)c2ccc(NC(=O)CN3C(=O)c4ccccc4C3=O)cc2)n1	.	-	-	.	.	.
CCc1nc(OCc2ccco2)c2sc3nc4c(cc3c2n1)COC(C)(C)C4	-	-	-	33	47	74
COC(=O)C1=CC(=O)N2CCN=C2S1	.	-	.	.	.	.
COc1cc(C(C)=O)ccc1OCc1cn(CC(=O)c2ccc(O)cc2)nn1	-	-	.	24.9	53.0	31.1
CN(C)CCCNC(=O)c1ccc(-c2nc(-c3ccc(Cl)cc3)cs2)cc1	-	-	-	27	22	-
CCOC(=O)[C@@H]1c2[nH]c3ccccc3c2C[C@@]2(C(=O)OC)C=CCN12	.	-	.	.	.	.
O=C(CSc1nnc(-c2cccnc2)n1Cc1ccco1)c1ccc2ccccc2c1	-	-	-	65.2	53.1	75.9
O=C1ON=C(c2ccccc2)/C1=C/c1ccc(-c2ccccc2[N+](=O)[O-])o1	-	-	-	34.9	102.3	106.7
COC(C[C@@H]1O[C@H]1C(=O)COCc1ccccc1)OC	-	-	-	31	-	-
O=C(C[C@@H]1C[C@H]2c3cc(NC(=O)c4cccnc4)ccc3O[C@H]2[C@H](CO)O1)NCc1ccc(Oc2ccccc2)cc1	-	-	.	-	.	.
SMILES	NadD block	rCAG RNA binder	HCV core dimer	ABHD5-PLIN5 inh	ABHD5-PLIN5 conf	HNF4 counter
CC(=O)c1ccc(-n2c(CCC(=O)O)ccc2-c2cccs2)cc1	-	-	-	31.8	-	49.5
Cc1cccc(Cl)c1NC(=O)NCCCN1CCOCC1	.	-	.	.	.	.
COc1cc(N=c2ssnc2Cl)c(OC)cc1Cl	-	-	-	41.2!	74.4	105.7
COC(C/C=C/C(=O)[C@H](C)OCc1ccccc1)OC	-	.	-	30	55	55
O=C(Nc1ccc(F)cc1F)Nc1ccc(F)cc1F	-	-	-	-	.	.
O=Cc1coc([B-](F)(F)F)c1	.	-	.	.	.	.
CCCNC(=O)c1nnsc1S(=O)(=O)c1ccc(Cl)cc1	-	-	.	76.9	80.1	108.1
CC(C)C(C)(C#N)NC(=O)CSc1nc2scc(-c3ccco3)c2c(=O)n1-c1ccccc1 (centres undefined)	-	-	-	25.2	29.8	92.6
COCCNC(=O)/C(C#N)=C/C=C/c1ccccc1	-	-	-	26.8	-	18.0
N#CC1C(=O)c2ccccc2C1c1ccccc1 (centres undefined)	-	-	.	73	-	98
COCC#Cc1ccc(CC[C@H]2O[C@H]3CC[C@@H](CO)O[C@H]3C[C@H]2n2cc(C(C)(C)O)nn2)cc1	.	-	.	.	.	.
CC1(C)Cc2c(c(-c3ccco3)nc3sc4c(NCCCO)ncnc4c23)CO1	-	-	-	32.8	-	23.0
O=C(O)c1ccccc1NS(=O)(=O)c1cccc(C(F)(F)F)c1	-	-	-	-	.	.
COc1ccc(C(NC(=O)/C=C/c2ccco2)c2ccc(OC)c(OC)c2)cc1OC	-	-	-	24.1	59.3	53.8
C#CCOCCOCCOCCNc1nc(N2CCN(C(=O)CCCCCCCCCCNC(=O)Cn3cc(C[C@@H](C)O)nn3)CC2)nc(N2CCN(C(=O)CCCCCCCCCCNC(=O)[C@@H]([C@H](C)O)n3cc(C)nn3)CC2)n1	-	.	-	97.1	-	-
COc1ccccc1N(C(C)=O)C1=C(Cl)C(=O)c2ccccc2C1=O	-	-	.	93.3	100.3	110.6
CCOC(=O)C1C(C(=O)OCC)C2C(=O)C3C(C(=O)OCC)C(C(=O)OCC)C3C(=O)C12 (centres undefined)	-	-	.	-	.	.
C=CCN(C(=O)[C@@H](C)[C@@H](O)c1ccc(C(C)=O)cc1)c1ccccc1	.	-	.	.	.	.
O=C(CCl)N1N=C(c2ccco2)CC1c1cccs1 (centres undefined)	-	.	-	23.6	29.8	20.4
COC(=O)c1cccc(S(=O)(=O)N(Cc2ccco2)Cc2cc3cc(OC)ccc3[nH]c2=O)c1	-	-	-	42.3	55.7	66.1
CC1CCCCN1CCCNC(=O)c1ccc2c(c1)NC(=O)CN2C (centres undefined)	-	-	.	-	.	.
Cc1cc(C)cc(Cn2cc(CN3CC(N4CCN(CCN(C)C)CC4)CS3(=O)=O)nn2)c1 (centres undefined)	-	-	.	-	.	.
O=C(CCc1ccccc1)N[C@H]1[C@@H](OC(=O)c2ccco2)CCC[C@]12C(=O)N(Cc1ccccc1)c1ccccc12	.	-	.	.	.	.
O=C(Nc1ccc(F)cc1)N[C@@H]1C[C@@H]2O[C@H](CO)CC[C@@H]2O[C@@H]1CCc1ccc(C2=CCCC2)cc1	.	-	.	.	.	.
CC(C)(C)NC1=NCCNC(c2ccccc2)=C1	-	-	.	-	.	.
COc1cccc(C(C(=O)NC2CCCC2)N2CCN(c3cc(C)ccc3C)CC2)c1OC (centres undefined)	.	-	.	-	.	.
